Screening results from PubChem.
Sampled rows, rich in hits. Any-hit rate of the full collection: about 12%.
L major viab – Leishmania major promastigote growth inhibition; inhibition, % at 10 µM; AID 1063; Leishmania major promastigotes, resazurin fluorescence viability; 200,000 compounds, 9% hits; in the data active means inhibition above about 50%;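 further: promastigotes grown with compound for 44 hours at 28 °C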
RAM inhibit – blocks the yeast RAM network | 190,000 compounds, 1.8% hits | inhibition, % at 50 µM | S. cerevisiae dse1pr::URA3 reporter, 5-FOA growth OD615, 2 d; analog-sensitive cbk1-as2 kinase mutant strain;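 active means inhibition above a set limit, 3 SD over mean compound inhibition, cut at about 8.4% in these data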;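 further: 0% = DMSO-only wells with no growth and 100% = 10 µM 1-NA-PP1 full growth; inhibition rescues growth on 5-FOA so higher OD means more RAM inhibition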
WT yeast gro inh – growth inhibition of WT yeast, mitochondrial fusion screen; mitochondrial fusion phenotypic screen, WT strain; 190,000 compounds, 2.1% hits; inhibition, % at 10 µM; in the data active means inhibition above about 58%; tested in S. cerevisiae
ABCG2 inh – human ABCG2 inhibition, ABCB1 as counter-screen; Q9UNQ0; IgMXP3 cells, JC-1 efflux, flow cytometry; inhibition, % at 6.6 µM; 190,000 compounds, 0.1% hits;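 active means inhibition above 80%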;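 further: 0% = DMSO and 100% = nicardipine control wells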
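Read-out basis: Efflux inhibition in percent versus controls | Test system: ABCG2 IgMXP3 and barcoded ABCB1 CCRF-Adr cell mix | Quantity: 3 million cells/mL in well | Schedule: 10 min at 25 °C | Control set: Nicardipine as high control, DMSO as low control | Reagent: JC-1 as fluorescent efflux pump substrate | Signal: Flow cytometry of retained JC-1 fluorescence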
ABCB1 block – inhibitors of human ABCB1 transporter, ABCG2 counter-screen; CCRF-Adr cells, JC-1 efflux, flow cytometry; inhibition, % at 6.6 µM; 190,000 compounds, 0.067% hits; AID 1326; in the data active means inhibition above about 40%;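 further: 0% = vehicle and 100% = reference inhibitor; higher value means more JC-1 retained so stronger ABCB1 efflux block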
Target sequence (P08183 whole entry, looked up): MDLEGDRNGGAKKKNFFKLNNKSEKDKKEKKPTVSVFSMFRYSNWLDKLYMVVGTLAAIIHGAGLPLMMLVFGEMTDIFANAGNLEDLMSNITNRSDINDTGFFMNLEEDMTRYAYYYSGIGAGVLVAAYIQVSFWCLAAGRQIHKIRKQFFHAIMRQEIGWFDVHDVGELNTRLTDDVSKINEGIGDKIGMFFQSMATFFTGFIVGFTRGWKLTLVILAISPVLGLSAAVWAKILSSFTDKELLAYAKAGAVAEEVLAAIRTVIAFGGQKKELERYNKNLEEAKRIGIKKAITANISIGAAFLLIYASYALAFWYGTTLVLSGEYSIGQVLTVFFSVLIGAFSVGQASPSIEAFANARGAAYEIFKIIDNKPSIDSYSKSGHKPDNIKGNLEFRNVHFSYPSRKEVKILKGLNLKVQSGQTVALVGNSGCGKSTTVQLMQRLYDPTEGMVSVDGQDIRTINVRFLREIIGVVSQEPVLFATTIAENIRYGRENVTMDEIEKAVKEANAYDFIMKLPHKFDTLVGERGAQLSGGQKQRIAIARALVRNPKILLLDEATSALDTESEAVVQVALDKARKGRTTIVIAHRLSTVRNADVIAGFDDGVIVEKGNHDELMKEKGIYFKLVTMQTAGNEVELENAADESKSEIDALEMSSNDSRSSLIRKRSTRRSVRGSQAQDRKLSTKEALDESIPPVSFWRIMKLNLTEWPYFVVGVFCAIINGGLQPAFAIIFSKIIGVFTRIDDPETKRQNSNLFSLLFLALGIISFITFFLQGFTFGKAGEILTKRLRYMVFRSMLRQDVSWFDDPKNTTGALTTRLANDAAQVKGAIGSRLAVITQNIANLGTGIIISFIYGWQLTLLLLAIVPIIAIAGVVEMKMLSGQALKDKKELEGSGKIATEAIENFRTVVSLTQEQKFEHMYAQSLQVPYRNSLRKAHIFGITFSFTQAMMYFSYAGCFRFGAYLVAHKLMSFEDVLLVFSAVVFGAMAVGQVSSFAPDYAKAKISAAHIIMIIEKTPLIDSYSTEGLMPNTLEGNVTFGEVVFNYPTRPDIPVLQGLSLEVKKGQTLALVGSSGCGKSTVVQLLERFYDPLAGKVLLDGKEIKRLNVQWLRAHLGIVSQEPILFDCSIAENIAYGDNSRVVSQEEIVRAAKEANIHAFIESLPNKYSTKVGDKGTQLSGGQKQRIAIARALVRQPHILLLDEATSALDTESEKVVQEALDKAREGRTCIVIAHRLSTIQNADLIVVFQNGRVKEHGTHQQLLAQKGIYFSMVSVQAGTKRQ
Starred values were filed as active, the others as inactive; . = no result given.

SMILES	L major viab	RAM inhibit	WT yeast gro inh	ABCG2 inh	ABCB1 block
O=C(CCSCCC(=O)Nc1ccccc1F)Nc1ccccc1F	0.3	2.1	13.8	-0.5	0.3
Cc1ccc(C(C)C)c(OCC(O)CN2CCOCC2)c1 (stereo not given)	87.6*	-0.4	-1.5	4.4	0.3
CCOC(=O)C1CCCN(c2ccc(NC(=O)c3snc4c(=O)[nH]c(C)nc34)cc2)C1 (stereo not given)	-2.4	9.8*	12.0	3.2	0.5
CCOc1ccc(-c2noc(-c3ccncc3)n2)cc1OCC	93.3*	1.2	-6.0	1.0	0.2
O=C(CNc1cccc2ccccc12)N/N=C/c1ccc(C(=O)O)cc1	-9.0	10.5*	-0.8	-5.6	-0.8
CCC(C(=O)OCC(=O)Nc1cc(Cl)cc(Cl)c1)c1ccccc1 (stereo not given)	-7.2	10.9*	79.3*	0.5	0.3
CC1CCCCN1CCCNC(=O)c1ccc2c(=O)n(CCc3ccccc3)c(=O)[nH]c2c1 (stereo not given)	23.7	-0.8	16.4	0.2	0.0
CCOC(=O)c1c(NC(=O)C(=O)N/N=C/c2ccccc2OC)sc2c1CCCCC2	2.8	1.6	12.3	-3.1	-0.7
O=C(Cc1cccs1)N/N=C\c1ccc([N+](=O)[O-])s1	100.3*	1.0	9.8	45.1	1.3
COc1cc(/C=C2/SC(=S)N(c3ccccc3)C2=O)ccc1Oc1nc(N2CCOCC2)nc(N2CCOCC2)n1	45.6	9.3*	4.6	-8.1	-0.8
CCOC(=O)c1cnc2ccc(C(=O)OC)cc2c1NCCN1CCOCC1	32.1	1.1	9.3	5.6	1.6
O=C(CCSc1ccccc1)NC(=O)COC(=O)c1ccc(OC(F)F)cc1	-6.9	0.7	14.3	7.5	0.7
O=C(N/N=C/c1cn(-c2ccccc2)nc1-c1cc2ccccc2o1)c1cccnc1	96.8*	1.8	44.0	-5.6	1.0
CCOC(=O)CSc1nc2ccccc2c(=O)n1CC	0.1	0.2	-7.0	-0.3	-0.2
COc1ccc(C(=O)N/C(=C/c2cccs2)C(=O)NCCCn2ccnc2)cc1OC	-5.0	2.1	-0.2	1.4	1.0
CCN(CCC(=O)Nc1cc([N+](=O)[O-])ccc1OC)Cc1ccccc1	67.4*	0.7	-6.1	7.3	.
COc1ccc2[nH]c3c(N4CCN(Cc5ccc6c(c5)OCO6)CC4)ncnc3c2c1	55.9*	0.3	-7.5	2.6	0.9
O=C(O)c1cccc(N2C(=O)c3cccc(Oc4ccc(Cl)cc4)c3C2=O)c1	-9.9	2.4	-9.2	-1.5	-0.1
Clc1ccc(CN(Cc2ccccc2)C(c2cccs2)c2nnnn2C2CCCC2)cc1 (stereo not given)	86.8*	2.9	0.3	-0.5	0.0
CS(=O)(=O)Nc1ccc(C(=O)Nc2cccc([N+](=O)[O-])c2)cc1	0.4	5.2	-8.3	13.6	-0.1
c1ccc(CN(Cc2ccco2)C(c2ccncc2)c2nnnn2C2CCCC2)cc1 (stereo not given)	95.2*	0.7	-6.8	2.0	2.6
CCCCN(C(=O)c1ccc(Cl)c([N+](=O)[O-])c1)c1c(N)n(CCC)c(=O)[nH]c1=O	-2.3	2.8	-3.4	-0.1	0.3
CC1C/C(=C/c2ccccn2)C(=O)/C(=C/c2ccccn2)C1 (stereo not given)	100.4*	4.7	86.6*	2.2	0.1
Cc1ccc(Nc2ccc3nonc3c2[N+](=O)[O-])cc1	-5.9	1.0	6.1	6.2	1.1
CCOC(=O)c1c(C)n(C)c2ccc(O)c(CN3CCC(C)CC3)c12	61.3*	1.4	7.1	5.1	0.4
SMILES	L major viab	RAM inhibit	WT yeast gro inh	ABCG2 inh	ABCB1 block
CCOC(=O)C(C(=O)OCC)C(C(=O)OCC)N1CCOCC1 (stereo not given)	100.5*	1.2	37.9	2.4	0.2
COc1ccccc1N1CCN(C(=O)CSc2ncnc3scc(-c4ccccc4)c23)CC1	3.3	3.5	21.4	3.7	2.5
C/C(N)=C(/C#N)C(=O)COC(=O)C(c1ccccc1)c1ccccc1	73.0*	3.5	-2.4	3.6	0.9
CC1CCCCN1CCCNC(=O)c1cc(Br)c(Br)[nH]1 (stereo not given)	92.7*	1.6	14.4	2.4	0.7
CCn1c(=O)oc2cc(NC(=O)CCl)ccc21	69.6*	2.0	-25.9	8.8	0.4
CN(C)c1ccc(/C=C2\CCC/C(=C\c3ccccc3)C2=O)cc1	49.2	9.0*	-0.5	-0.3	1.4
O=C(c1cc(Cl)ccc1[N+](=O)[O-])n1cnc2ccccc21	55.4*	1.9	-30.0	2.9	0.5
CC(C)Oc1ccc(CNCC2(O)CCOC(C)(C)C2)cc1 (stereo not given)	43.7	1.1	15.2	3.0	0.5
COC(=O)c1cc(CNC(=O)c2cccc(Cl)c2Cl)ccc1OC	53.4*	1.6	-6.0	19.4	0.7
Cc1ccc2oc(-c3cccc(NC(=S)NC(=O)/C=C/c4ccco4)c3)nc2c1	100.3*	3.1	-6.1	3.9	0.4
COc1ccc(OCc2nnc(SCC(=O)c3c(N)n(C)c(=O)n(C)c3=O)n2-c2ccccc2F)cc1	0.1	10.8*	-17.0	4.0	1.9
Cc1cc(C)cc(NC(=S)N(Cc2ccc(Cl)cc2)Cc2ccc(C(=O)O)cc2)c1	1.6	3.4	11.6	-2.1	-1.0
COc1ccc([N+](=O)[O-])cc1NC(=O)COC(=O)Cc1cc(OC)c(OC)c(OC)c1	-1.8	-0.1	-3.1	21.6	0.7
O=C(CN1CCN(c2ccccc2)CC1)N/N=C/c1cccc(F)c1	-4.2	-0.8	1.5	7.4	1.4
Cc1ccc(S(=O)(=O)NCCc2nnc3ccc(SCC(=O)Nc4nc5ccccc5s4)nn23)cc1	3.7	10.0*	7.1	-1.0	0.1
CC(=O)N1CCN(c2ccccc2NC(=O)COc2ccccc2C)CC1	-0.6	2.2	2.1	14.1	1.8
O=C(Nc1cc(SCCO)cc([N+](=O)[O-])c1)c1ccco1	61.4*	0.4	-4.1	4.7	0.5
CCOc1cc(S(=O)(=O)N(CC)CC)ccc1F	1.0	0.9	-3.5	0.8	0.2
Cc1cc(C)c2c(N)c(C(=O)c3cccc(Cl)c3)sc2n1	100.2*	4.7	1.0	24.8	0.8
O=C(Nc1cccc(S(=O)(=O)N2CCCCC2)c1)c1cnccn1	86.6*	1.5	-2.7	2.7	0.1
Cc1ccc(C23CC4CC(CC(C(=O)N5CCOCC5)(C4)C2)C3)cc1	8.9	-0.2	10.3	10.8	1.4
CCOC(=O)C1CCN(Cc2nc3ccccc3c(=O)n2-c2ccc(OCC)cc2)CC1	6.0	1.5	-19.5	0.0	0.0
Cc1c(C)c2cc(Cl)c(O)c(CN3CCCC(C)C3)c2oc1=O (stereo not given)	-3.6	-0.5	65.8*	2.0	0.4
Cc1oc(=O)c(NC(=O)c2ccccc2)cc1C(C)O (stereo not given)	-11.0	1.6	-28.5	0.9	0.3
CCOc1ccccc1N1CCN(C(=O)CC(C)(C)C)CC1	-0.1	-0.1	-7.3	3.5	0.8
CSc1cccc(NC(=O)C(C)C)c1	7.7	0.8	8.8	1.9	0.0
CCCC1=[N+](CC)CCn2c(C)ccc21	1.3	1.1	11.1	-1.7	-3.0
O=C(NCc1cccc(C(F)(F)F)c1)C1CC(c2ccccc2[N+](=O)[O-])=NO1 (stereo not given)	-6.1	0.3	2.5	5.6	0.7
CCOC(=O)C1=C(c2ccccc2)N=C2SCC(=O)N2C1c1ccc2c(c1)OCO2 (stereo not given)	-0.6	4.8	60.0*	3.0	0.9
